Format in all cases: functional
The test system of test [1] is Mus musculus. Description: Effective dose by mouse phenyl-p-benzoquinone writhing (PQW)assay after peroral administration; activity value ranges from (0.68-2.89). The following applies: po. For orientation: In writhing tests, fewer writhes than in controls are read as antinociception.
Test [2] deals with Mus musculus. Put plainly: Effective dose by mouse phenyl-p-benzoquinone writhing (PQW)assay after peroral administration; activity value ranges from (3.2-12.3). The settings on record: po. The procedure, abridged:
(§1)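 Fasted (17-21 h) female white mice, 5-20 per double-blind test, dosed orally with compound suspended in 1% methylcellulose. 0.20 mL aqueous 0.01% phenyl-p-benzoquinone given i.p. 6 min before a 10-min observation for stretching/writhing. ED50 (dose protecting 50% of mice) calculated by the moving-average method.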

Test [3] has as its system Mus musculus. Description: Effective dose by mouse phenyl-p-benzoquinone writhing (PQW)assay after peroral administration; activity value ranges from (20.2-79.4). The settings on record: po. The procedure, abridged:
as §1

Test [4] relates to Rattus norvegicus. Description: Effective dose determined against rat adjuvant arthritis after peroral administration. The following applies: po. The procedure, abridged: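 Male Lewis rats (130-150 g) given 0.1 mL Mycobacterium butyricum adjuvant (5 mg/mL in mineral oil) s.c. into the right hind paw; arthritis developed for 2 weeks. Groups of 10 matched for severity were dosed orally by gavage in PVA-acacia vehicle (10 mL/kg) for 7 days. Uninjected left paw volume was measured the day after the last dose. Percent decrease was calculated vs arthritic and nonarthritic controls. ED50 was read from a visually fitted semilog dose-response line.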

Test [5] relates to Mus musculus. Description: Effective dose by mouse phenyl-p-benzoquinone writhing (PQW)assay after peroral administration; activity value ranges from (1.9-10.1). The following applies: po. The procedure, abridged:
as §1

In test [6] the test system is Mus musculus. Put plainly: Effective dose by mouse phenyl-p-benzoquinone writhing (PQW)assay after peroral administration; activity value ranges from (20.0-101.0). The settings on record: po. The method, boiled down: as §1
Test [7] deals with Mus musculus. Put plainly: Effective dose by mouse phenyl-p-benzoquinone writhing (PQW)assay after peroral administration; activity value ranges from (0.23-1.22). The settings on record: po.
Test [8] deals with Mus musculus. Put plainly: Effective dose by mouse phenyl-p-benzoquinone writhing (PQW)assay after peroral administration; activity value ranges from (10.2-45.9). The following applies: po. The method, boiled down: as §1
Test [9] relates to Mus musculus. Put plainly: Effective dose determined by mouse phenyl-p-benzoquinone writhing (PQW) assay after peroral administration. The following applies: po. The method, boiled down: as §1
Test [10] deals with Rattus norvegicus. Description: Decrease in paw volume by the effect of compound at a dose 100 mg/kg. The procedure, abridged:
(§2)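 Male Lewis rats (130-150 g) got 0.1 mL adjuvant (heat-killed Mycobacterium butyricum, 5 mg/mL in mineral oil) subplantar in the right hind paw and were left 2 weeks. Groups of 10 matched for severity were dosed orally by gavage (PVA-acacia vehicle, 10 mL/kg) for 7 days. Uninjected left hind paw volume was read the next day. % decrease = (arthritic control − treated)/(arthritic − nonarthritic control) × 100; Student's t-test.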

The test system of test [11] is Mus musculus. Description: Effective dose by mouse phenyl-p-benzoquinone writhing (PQW)assay after peroral administration; activity value ranges from (2.8-10.9). The settings on record: po. The procedure, abridged: as §1
In test [12] the test system is Mus musculus. Put plainly: Effective dose by mouse phenyl-p-benzoquinone writhing (PQW)assay after peroral administration; activity value ranges from (0.07-0.50). The settings on record: po.
For test [13], the system named is Mus musculus. Put plainly: Effective dose by mouse phenyl-p-benzoquinone writhing (PQW)assay after peroral administration; activity value ranges from (38.0-118.0). The following applies: po. The method, boiled down:
as §1

Test [14] has as its system Mus musculus. Put plainly: Effective dose by mouse phenyl-p-benzoquinone writhing (PQW)assay after peroral administration; 11.4-59.4. The settings on record: po.
Test [15] relates to Mus musculus. Description: Effective dose by mouse phenyl-p-benzoquinone writhing (PQW)assay after peroral administration; 6.5-42.8. The settings on record: po.
The subject of test [16] is Mus musculus. Description: Effective dose by mouse phenyl-p-benzoquinone writhing (PQW)assay after peroral administration; activity value ranges from (7.7-33.2). The following applies: po. The method, boiled down:
as §1

Test [17] deals with Mus musculus. Put plainly: Effective dose by mouse phenyl-p-benzoquinone writhing (PQW)assay after peroral administration; 14.9-77.8. The settings on record: po.
The test system of test [18] is Mus musculus. Description: Effective dose by mouse phenyl-p-benzoquinone writhing (PQW)assay after peroral administration; activity value ranges from (25.5-94.1). The settings on record: po. The method, boiled down:
as §1

The subject of test [19] is Rattus norvegicus. Put plainly: Decrease in paw volume by the effect of compound at a dose of 1 mg/kg. The method, boiled down: as §2
The test system of test [20] is Mus musculus. Description: Effective dose by mouse phenyl-p-benzoquinone writhing (PQW)assay after peroral administration; 15.5-103. The settings on record: po.
For test [21], the system named is Mus musculus. Description: Effective dose against mouse phenyl-p-benzoquinone writhing (PQW)assay, peroral administration; activity value ranges from (21.9-110). The settings on record: po.
The subject of test [22] is Mus musculus. Description: Effective dose by mouse phenyl-p-benzoquinone writhing (PQW)assay after peroral administration; activity value ranges from (15.7 - 101.9). The settings on record: po. The method, boiled down:
as §1

Test [23] deals with Mus musculus. Put plainly: Effective dose by mouse phenyl-p-benzoquinone writhing (PQW)assay after peroral administration; 16.7-121.5. The following applies: po.
Test [24] has as its system Mus musculus. Description: Effective dose by mouse phenyl-p-benzoquinone writhing (PQW)assay after peroral administration; activity value ranges from (4.9-8.7). The settings on record: po. The procedure, abridged: as §1
Test [25] deals with Rattus norvegicus. Description: Decrease in paw volume by the effect of compound at a dose of 10 mg/kg. The procedure, abridged:
as §2

Turning to `O=S(=O)(c1nc(-c2ccc(F)cc2)c(-c2ccc(F)cc2)[nH]1)C(F)F`, in [1], the ED50 was 1.4 mg/kg.

Consider `O=S(=O)(c1nc(-c2ccc(Cl)cc2)c(-c2ccc(F)cc2)[nH]1)C(F)(F)C(F)F`, for which, in test [2], the ED50 is 6.3 mg/kg.

For the compound `COc1ccccc1-c1nc(S(=O)(=O)C(F)(F)C(F)F)[nH]c1-c1ccccc1OC`, the figures for the ED50 in test [3] and in test [4] were 40 mg/kg and > 9 mg/kg, respectively.

`O=S(=O)(c1nc(-c2ccccc2Cl)c(-c2ccccc2Cl)[nH]1)C(F)(F)C(F)F`: the 50% effect level in [5] (ED50) was put at a dose of 4.4 mg/kg.

In the case of `O=S(=O)(c1nc(-c2ccc(Cl)cc2)c(-c2ccc(C(F)(F)F)cc2)[nH]1)C(F)(F)C(F)F`, the ED50 in test [6] came out at 45 mg/kg.

In turn, `COc1ccc(-c2nc(S(=O)(=O)C(F)(F)CF)[nH]c2-c2ccc(OC)cc2)cc1` had an ED50 in test [7] of 0.53 mg/kg.

On to `O=[N+]([O-])c1ccc(-c2[nH]c(S(=O)(=O)C(F)(F)C(F)F)nc2-c2ccc(F)cc2)cc1`, for which the results for the ED50 in test [8] and in [4] were 21.6 mg/kg and 0.37 mg/kg, respectively.

For `C[S+]([O-])c1nc(-c2ccccc2)c(-c2ccccc2)[nH]1` (configuration not stated), in [9], the ED50 is > 100 mg/kg. Moreover, the Decrease in test [10] was found to be 33%.

On to `Cc1ccc(-c2[nH]c(S(=O)(=O)C(F)(F)C(F)F)nc2-c2ccccc2)cc1`, for which the ED50 was found to be 5.5 mg/kg in [11] and 0.8 mg/kg in [4].

As for `O=S(=O)(c1nc(-c2ccc(F)cc2)c(-c2ccc(F)cc2)[nH]1)C(F)(F)F`, the ED50 came out at 0.19 mg/kg in [12] and 0.016 mg/kg in test [4].

The compound `COc1cccc(-c2nc(S(=O)(=O)C(F)(F)C(F)F)[nH]c2-c2cccc(OC)c2)c1` registered an ED50 in test [13] of 67 mg/kg.

Regarding `C=CCSc1nc(-c2ccc(OC)cc2)c(-c2ccc(OC)cc2)[nH]1`, the ED50 in test [14] came to 26 mg/kg; in [4], 20 mg/kg.

Turning to `COc1ccc(-c2nc(S(=O)(=O)C(F)(F)C(F)I)[nH]c2-c2ccc(OC)cc2)cc1` (configuration not stated), the ED50 is 16.7 mg/kg in [15] and 5 mg/kg in [4].

Regarding `O=S(=O)(c1nc(-c2ccc(Cl)c(Cl)c2)c(-c2ccccc2)[nH]1)C(F)(F)F`, the results for the ED50 in test [16] and in test [4] were 16 mg/kg and 0.35 mg/kg, respectively.

`C=CSc1nc(-c2ccc(OC)cc2)c(-c2ccc(OC)cc2)[nH]1`: the ED50 in test [17] came out at 34 mg/kg; in test [4] it was 12 mg/kg.

`Cc1ccc(-c2[nH]c(S(=O)(=O)C(F)(F)C(F)F)nc2-c2cccc(Cl)c2)cc1`: in [18], the 50% effect level (ED50) was put at a dose of 49 mg/kg. Further, in test [19], the Decrease is reported as 36%.

`CCCSc1nc(-c2ccc(OC)cc2)c(-c2ccc(OC)cc2)[nH]1`: the ED50 in test [20] is 40 mg/kg.

On to `C[S+]([O-])c1nc(-c2ccc(Cl)cc2)c(-c2ccc(Cl)cc2)[nH]1` (configuration not stated), for which the ED50 turned out to be 49 mg/kg in test [21] and 2.5 mg/kg in [4].

With `CCCS(=O)(=O)c1nc(-c2ccc(OC)cc2)c(-c2ccc(OC)cc2)[nH]1`, the results for the ED50 in [22] and in test [4] were 40 mg/kg and 9.5 mg/kg, respectively.

For `COc1ccc(-c2nc(SC(F)(F)C(F)F)[nH]c2-c2ccc(OC)cc2)cc1`, the figures for the ED50 in test [23] and in [4] were 45 mg/kg and 4.5 mg/kg, respectively.

As for `O=S(=O)(c1nc(-c2ccc(Cl)c(Cl)c2)c(-c2ccccc2)[nH]1)C(F)(F)C(F)F`, the ED50 was found to be 6.5 mg/kg in [24] and 0.22 mg/kg in [4].

In the case of `CS(=O)(=O)c1nc(-c2cccc(Cl)c2)c(-c2ccccc2)[nH]1`, the ED50 in [9] was > 130 mg/kg. In [25], the Decrease is listed as 55%.

One may read the ED50 as the dose at which the effect has come halfway, by size or by number of responders.
